This is an account of results in ChEMBL document CHEMBL1154356, “1-Peptidyl-2-arachidonoyl-3-stearoyl-sn-glyceride: an immunologically active lipopeptide from goat serum (Capra hircus) is an endogenous damage-associated molecular pattern” (J Nat Prod, 2009).

Data set [1] deals with Fibroblast. As to the kind of experiment: Immunomodulatory effect in human fibroblasts assessed as induction of MCP1 mRNA expression at 1:100 dilution after 24 hrs by SYBR Green PCR relative to beta-actin control. The class given is functional. Put shortly:
(§1)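 Normal primary human fibroblasts were grown in DMEM with 10% FBS and 1× penicillin/streptomycin at 37 °C and 5% CO2. Cells were treated for 24 h with synthetic compound or with purified natural material diluted 1:100. Total RNA was extracted, and 2.0 µg was reverse-transcribed for transcript quantitation. Expression was normalised to β-actin.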

For data set [2], the system named is Fibroblast. As to the kind of experiment: Induction of IL8 secretion in human fibroblasts after 24 hrs by ELISA relative to untreated control. Type of data set: functional. Put shortly:
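Primary human fibroblasts were cultured in complete DMEM with synthetic compound across a dose range that included 0.3–3 ng/mL, for 24 h. Supernatants were stored at -80 °C. IL-8 was measured by sandwich ELISA: plates coated with anti-human IL-8 overnight at 4 °C, blocked 60 min at room temperature, sample 2 h, detection antibody 30 min, avidin-HRP 30 min, then TMB substrate.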

Data set [3] in a line: Toxicity in human fibroblasts assessed as decrease in IL8 mRNA expression after 24 hrs by SYBR Green PCR relative to untreated control. Conditions: fibroblast. Type of data set: cell-based. Put shortly:
as §1

The test system of data set [4] is Fibroblast. As to the kind of experiment: Induction of IL6 expression in human fibroblasts at 12.5 ng/ml after 24 hrs by SYBR Green PCR relative to untreated control. The class given is functional, cell-based.
Data set [5] has as its system Fibroblast. As to the kind of experiment: Immunomodulatory effect in human fibroblasts assessed as induction of MIP-1alpha mRNA expression at 1:100 dilution after 24 hrs by SYBR Green PCR relative to beta-actin control. The class given is functional. Put shortly: as §1
The test system of data set [6] is Fibroblast. The experiment in a line: Induction of IL8 expression in human fibroblasts at 12.5 ng/ml after 24 hrs by SYBR Green PCR relative to untreated control. The class given is functional, cell-based.
Data set [7] relates to Fibroblast. As to the kind of experiment: Induction of IL18 expression in human fibroblasts at 12.5 ng/ml after 24 hrs by SYBR Green PCR relative to untreated control. Type of data set: functional.
Data set [8] has as its system Fibroblast. As to the kind of experiment: Immunomodulatory effect in human fibroblasts assessed as induction of IL6 mRNA expression at 1:100 dilution after 24 hrs by SYBR Green PCR relative to beta-actin control. The class given is functional. Put shortly:
as §1

In data set [9] the test system is Fibroblast. As to the kind of experiment: Immunomodulatory effect in human fibroblasts assessed as induction of MCP1 mRNA expression at 3 ng/ml after 24 hrs by SYBR Green PCR relative to beta-actin control. The class given is functional. Put shortly: as §1
For data set [10], the system named is Fibroblast. The experiment in a line: Immunomodulatory effect in human fibroblasts assessed as induction of MIP-1alpha mRNA expression at 3 ng/ml after 24 hrs by SYBR Green PCR relative to beta-actin control. The class given is functional. Put shortly: as §1
Data set [11] relates to Fibroblast. The experiment in a line: Induction of IL1-beta expression in human fibroblasts at 12.5 ng/ml after 24 hrs by SYBR Green PCR relative to untreated control. The class given is functional, cell-based.
Data set [12] has as its system Fibroblast. The experiment in a line: Immunomodulatory effect in human fibroblasts assessed as induction of IL8 mRNA expression at 3 ng/ml after 24 hrs by SYBR Green PCR relative to untreated control. The class given is functional. Put shortly: as §1
In data set [13] the test system is Fibroblast. As to the kind of experiment: Immunomodulatory effect in human fibroblasts assessed as induction of IL6 mRNA expression at 5 ng/ml after 24 hrs by SYBR Green PCR relative to beta-actin control. Type of data set: functional. Put shortly: as §1
Data set [14] deals with Fibroblast. As to the kind of experiment: Induction of IL33 expression in human fibroblasts at 12.5 ng/ml after 24 hrs by SYBR Green PCR relative to untreated control. The class given is functional, cell-based.

The source made the active and inactive calls. The calls are words filed in the database; no cut-off is given here. Where a SMILES comes first, the peptide text is derived from it. The star is where a group is joined. X1 = CCCCC/C=C\C/C=C\C/C=C\C/C=C\CCCC(=O)O[C@@H](COC(=O)CCCCCCCCCCCCCCCCC)CO*

With `CCCCC/C=C\C/C=C\C/C=C\C/C=C\CCCC(=O)O[C@@H](COC(=O)CCCCCCCCCCCCCCCCC)COC(=O)[C@@H](NC(=O)CNC(=O)[C@@H](NC(=O)[C@H](CS)NC(=O)[C@H](CC(=O)O)NC(=O)[C@H](CCCCN)NC(=O)[C@H](CCC(N)=O)NC(=O)[C@H](CCC(=O)O)NC(=O)[C@H](CCCCN)NC(=O)[C@H](CO)NC(=O)[C@@H](NC(=O)[C@H](Cc1ccc(O)cc1)NC(=O)CNC(=O)[C@H](CCCCN)NC(=O)[C@H](CC(=O)O)NC(=O)[C@H](Cc1ccc(O)cc1)NC(=O)[C@H](CC(C)C)NC(=O)[C@H](C)NC(C)=O)[C@@H](C)O)C(C)C)[C@@H](C)CC` (Ac-ALYDKGYTSKEQKDCVGI-X1), the results for the “fold change (FC)” value in data set [1], in [9] and in [12] were 3, 3 and 5, respectively. Besides, the Activity result was “Dose-dependent effect” in data set [2]; “Dose-dependent effect” in data set [3]; 15% in data set [5]; 20% in data set [7]; 40% in [8]; 15% in data set [10]. Moreover, the Activity in [13] stood at 20%. Besides, the EC99 in [2] came to 0.003 µg/mL. Also, the result in [4], in data set [6] and in data set [11] was inactive. The outcome in [14] was Active.
